Reference: ChEMBL document CHEMBL1944546, “Structure-activity relationships of novel alkylides: 3-O-arylalkyl clarithromycin derivatives with improved antibacterial activities” (2012)
Values after ≈ are worked out from the molar mass of the structure shown.

How the values were obtained:
[1] = tested on: Streptococcus pneumoniae; assay: Antibacterial activity against erythromycin-susceptible Streptococcus pneumoniae ATCC 49619 by broth microdilution method; assay type: functional
How it was run: (§1)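 MIC read by broth microdilution following CLSI (2010) guidance. The clinical isolates were identified by 16S rDNA sequencing and labelled by genotype and phenotype. S. aureus ATCC 29213 and S. pneumoniae ATCC 49619 were the control strains. Azithromycin, clarithromycin and 3-OH-clarithromycin were run as reference compounds.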

[2] = tested on: Streptococcus pneumoniae; assay: Antibacterial activity against penicillin-, constitutive MLS-resistant Streptococcus pneumoniae PU 11 by broth microdilution method; assay type: functional
How it was run: (§2)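 MIC by broth microdilution following CLSI (2010) recommendations, using clinical isolates identified by 16S rDNA sequencing and labelled by genotype and phenotype. S. aureus ATCC 29213 and S. pneumoniae ATCC 49619 were run as control strains, and azithromycin, clarithromycin and 3-OH-clarithromycin were tested as reference agents.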

[3] = tested on: Staphylococcus aureus; assay: Antibacterial activity against erythromycin-susceptible Staphylococcus aureus ATCC 29213 by broth microdilution method; assay type: functional; how it was run: as §1
[4] = tested on: Staphylococcus haemolyticus; assay: Antibacterial activity against methicillin-resistant, coagulase-negative, constitutive MLS-resistant Staphylococcus haemolyticus PU 19 by broth microdilution method; assay type: functional; how it was run: as §2
[5] = tested on: Staphylococcus aureus; assay: Antibacterial activity against methicillin-, inducible MLS-resistant Staphylococcus aureus PU 32 by broth microdilution method
[6] = tested on: Streptococcus pneumoniae; assay: Antibacterial activity against efflux,penicillin-susceptible Streptococcus pneumoniae PU 09 by broth microdilution method; assay type: functional; how it was run: as §1
[7] = tested on: Streptococcus pneumoniae; assay: Antibacterial activity against penicillin-susceptible, constitutive MLS-resistant Streptococcus pneumoniae PU 27 by broth microdilution method; assay type: functional; how it was run: as §2

Row | Compound | MIC [1] [µg/mL] | MIC [2] [µg/mL] | MIC [3] [µg/mL] | MIC [4] [µg/mL] | MIC [5] [µg/mL] | MIC [6] [µg/mL] | MIC [7] [µg/mL]
1 | CC[C@H]1OC(=O)[C@H](C)[C@@H](OCC#Cc2cccnc2)[C@H](C)[C@@H](O[C@@H]2O[C@H](C)C[C@H](N(C)C)[C@H]2O)[C@](C)(OC)C[C@@H](C)/C(=N\OCc2ccccc2Cl)[C@H](C)[C@H]2OC(=O)O[C@@]21C | 16 (≈ 18.4 µM) | 32 (≈ 36.8 µM) | 64 (≈ 73.5 µM) | 64 (≈ 73.5 µM) | 64 (≈ 73.5 µM) |  | 
2 | CC[C@H]1OC(=O)[C@H](C)[C@@H](OC/C=C/c2cccnc2)[C@H](C)[C@@H](O[C@@H]2O[C@H](C)C[C@H](N(C)C)[C@H]2O)[C@](C)(OC)C[C@@H](C)/C(=N\OCc2ccccc2Cl)[C@H](C)[C@H]2OC(=O)O[C@@]21C | 4 (≈ 4.58 µM) | 16 (≈ 18.3 µM) | 32 (≈ 36.7 µM) | 32 (≈ 36.7 µM) | 32 (≈ 36.7 µM) | 8 (≈ 9.17 µM) | 16 (≈ 18.3 µM)
3 | CC[C@H]1OC(=O)[C@H](C)[C@@H](OCC#Cc2cncnc2)[C@H](C)[C@@H](O[C@@H]2O[C@H](C)C[C@H](N(C)C)[C@H]2O)[C@](C)(OC)C[C@@H](C)/C(=N\OCc2ccccc2Cl)[C@H](C)[C@H]2OC(=O)O[C@@]21C | 16 (≈ 18.4 µM) | 32 (≈ 36.7 µM) | 32 (≈ 36.7 µM) | 32 (≈ 36.7 µM) | 32 (≈ 36.7 µM) |  | 
4 | CC[C@H]1OC(=O)[C@H](C)[C@@H](OC/C=C/c2ccc(-n3ccnc3)cc2)[C@H](C)[C@@H](O[C@@H]2O[C@H](C)C[C@H](N(C)C)[C@H]2O)[C@](C)(OC)C[C@@H](C)/C(=N\OCc2ccccc2Cl)[C@H](C)[C@H]2OC(=O)O[C@@]21C | 16 (≈ 17.1 µM) | 32 (≈ 34.1 µM) | 32 (≈ 34.1 µM) | 32 (≈ 34.1 µM) | 32 (≈ 34.1 µM) | 16 (≈ 17.1 µM) | 32 (≈ 34.1 µM)
5 | CC[C@H]1OC(=O)[C@H](C)[C@@H](OC/C=C/c2cncnc2)[C@H](C)[C@@H](O[C@@H]2O[C@H](C)C[C@H](N(C)C)[C@H]2O)[C@](C)(OC)C[C@@H](C)/C(=N\OCc2ccccc2Cl)[C@H](C)[C@H]2OC(=O)O[C@@]21C | 4 (≈ 4.58 µM) | 32 (≈ 36.6 µM) | 64 (≈ 73.3 µM) | 64 (≈ 73.3 µM) | 64 (≈ 73.3 µM) |  | 
6 | CC[C@H]1OC(=O)[C@H](C)[C@@H](O/C=C\Cc2cncnc2)[C@H](C)[C@@H](O[C@@H]2O[C@H](C)C[C@H](N(C)C)[C@H]2O)[C@](C)(OC)C[C@@H](C)/C(=N\OCc2ccccc2Cl)[C@H](C)[C@H]2OC(=O)O[C@@]21C | 0.25 (≈ 0.286 µM) | 32 (≈ 36.6 µM) | 8 (≈ 9.16 µM) | 64 (≈ 73.3 µM) | 32 (≈ 36.6 µM) |  | 
7 | CC[C@H]1OC(=O)[C@H](C)[C@@H](O)[C@H](C)[C@@H](O[C@@H]2O[C@H](C)C[C@H](N(C)C)[C@H]2O)[C@](C)(OC)C[C@@H](C)C(=O)[C@H](C)[C@@H](O)[C@]1(C)O | 64 (≈ 109 µM) | > 256 | > 256 | > 256 | > 256 | 128 (≈ 217 µM) | 128 (≈ 217 µM)
8 | CC[C@H]1OC(=O)[C@H](C)[C@@H](O/C=C\Cc2cncnc2)[C@H](C)[C@@H](O[C@@H]2O[C@H](C)C[C@H](N(C)C)[C@H]2O)[C@](C)(OC)C[C@@H](C)/C(=N\OCc2ccccc2)[C@H](C)[C@H]2OC(=O)O[C@@]21C | 0.25 (≈ 0.298 µM) | 32 (≈ 38.1 µM) | 2 (≈ 2.38 µM) | 64 (≈ 76.3 µM) | 1 (≈ 1.19 µM) | 1 (≈ 1.19 µM) | 16 (≈ 19.1 µM)
9 | CC[C@H]1OC(=O)[C@H](C)[C@@H](OC/C=C/c2cncnc2)[C@H](C)[C@@H](O[C@@H]2O[C@H](C)C[C@H](N(C)C)[C@H]2O)[C@](C)(OC)C[C@@H](C)/C(=N\OCc2ccccc2)[C@H](C)[C@H]2OC(=O)O[C@@]21C | 2 (≈ 2.38 µM) | 64 (≈ 76.3 µM) | 32 (≈ 38.1 µM) | > 256 | 32 (≈ 38.1 µM) | 4 (≈ 4.77 µM) | 64 (≈ 76.3 µM)
10 | CC[C@H]1OC(=O)[C@H](C)[C@@H](O/C=C\Cc2cncnc2)[C@H](C)[C@@H](O[C@@H]2O[C@H](C)C[C@H](N(C)C)[C@H]2O)[C@](C)(OC)C[C@@H](C)/C(=N\OCc2ccccc2)[C@H](C)[C@@H](O)[C@]1(C)O | 2 (≈ 2.46 µM) | 64 (≈ 78.7 µM) | 32 (≈ 39.4 µM) | > 256 | 4 (≈ 4.92 µM) | 2 (≈ 2.46 µM) | 32 (≈ 39.4 µM)
